High-throughput results (PubChem BioAssay)
T cruzi repl – T. cruzi replication inhibition; AID 1885; inhibition, % (test concentration not listed); T. cruzi beta-gal in NIH3T3, luminescence, 90 h; 300,000 compounds, 1.4% hits;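 active = mean inhibition across valid replicates above about 55%, limit read from the data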;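 also: signal also drops with host cell toxicity which is not excluded here; 0% = plate median of DMSO wells and 100% = zero luminescence signal; higher percent means less beta-gal luminescence so fewer parasites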
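Read-out: Parasite load inhibition, % | Test system: Mouse NIH/3T3 fibroblasts infected with β-gal-expressing T. cruzi Tulahuen C4 | Amount: 5,000 cells/well | Medium: DMEM, 2% fetal bovine serum | Signal: GalScreen β-gal luminescence, detergent lysis, 60 min | Timing: 3 h attach, ≥90 h co-culture | Also added: Tulahuen C4 trypomastigotes, 5000/well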
NRP1-CendR mod – modulators of CendR peptide binding to human neuropilin-1; inhibition, % at 25 µM; FAM-RPARPAR peptide binding to NRP-1, fluorescence polarization; AID 602438; O14786; 360,000 compounds, 0.85% hits;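 active = inhibition or corrected inhibition above about 18%, plus a signal ratio from 0.5 to 1.5, limit read from the data, passing the limit was not always enough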
Target sequence (O14786 whole entry, looked up): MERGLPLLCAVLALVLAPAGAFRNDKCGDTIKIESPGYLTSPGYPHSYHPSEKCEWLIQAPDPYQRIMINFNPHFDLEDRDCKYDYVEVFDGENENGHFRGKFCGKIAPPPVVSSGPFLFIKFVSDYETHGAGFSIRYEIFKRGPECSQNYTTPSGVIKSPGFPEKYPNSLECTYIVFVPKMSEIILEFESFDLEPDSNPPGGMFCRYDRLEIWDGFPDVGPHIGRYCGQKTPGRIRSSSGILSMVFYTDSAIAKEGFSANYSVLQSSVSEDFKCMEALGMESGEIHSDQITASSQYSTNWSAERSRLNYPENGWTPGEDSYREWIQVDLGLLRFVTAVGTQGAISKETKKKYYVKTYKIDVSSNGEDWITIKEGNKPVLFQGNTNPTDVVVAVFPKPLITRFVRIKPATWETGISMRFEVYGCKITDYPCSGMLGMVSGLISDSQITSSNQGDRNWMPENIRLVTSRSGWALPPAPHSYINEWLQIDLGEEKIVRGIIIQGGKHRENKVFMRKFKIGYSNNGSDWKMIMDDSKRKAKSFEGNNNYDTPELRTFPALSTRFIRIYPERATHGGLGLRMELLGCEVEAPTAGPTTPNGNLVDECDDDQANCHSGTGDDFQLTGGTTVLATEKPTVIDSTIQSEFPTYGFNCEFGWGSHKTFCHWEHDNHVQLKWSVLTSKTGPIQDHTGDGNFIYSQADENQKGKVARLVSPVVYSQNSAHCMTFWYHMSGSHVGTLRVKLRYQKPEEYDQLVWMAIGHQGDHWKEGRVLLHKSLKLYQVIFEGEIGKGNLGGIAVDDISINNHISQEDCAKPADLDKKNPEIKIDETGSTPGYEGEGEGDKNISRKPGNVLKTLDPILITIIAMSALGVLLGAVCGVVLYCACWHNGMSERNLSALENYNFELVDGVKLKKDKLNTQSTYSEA
AI-2 QS mod – Vibrio harveyi AI-2 quorum sensing modulation | Vibrio harveyi JMH597 AI-2 luminescence/OD600 ratio, 9 h; stronger effect = lower value; strain lacks LuxN and CqsS sensors; 0 = neutral-control median | activity change, % at 7.5 µM | 300,000 compounds, 0.4% hits; in the data active = activity change below about -75%, passing the limit was not always enough;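 also: luminescence divided by OD600 gain over 9 h not by final OD600 alone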
CR mimetic SO – lowers age-related superoxide in aged yeast cells; 330,000 compounds, 0.18% hits; AID 2690; superoxide response (% of plate mean), % at 10 µM; S. cerevisiae aged cells, superoxide DHE fluorescence; stronger effect = lower value;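 active = superoxide response under a set limit, about three screen SD below normal, cut at about 65% in these data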;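 also: yeast aged for seven days with compound at 30 °C before DHE staining; 100% = average MFI of all compound-treated wells on the plate with controls excluded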
V-ATPase pHluor – yeast V-ATPase proton transport regulation by pHLuorin; S. cerevisiae, pHLuorin cytosolic pH fluorescence; response, % at 10 µM; 350,000 compounds, 0.37% hits; AID 504577; in the data active = response mostly above about 7.3%, no sharp cut-off; inactive = mostly below about 5.4%; also: actives read high
HIF activator – HIF pathway transcriptional activation | 300,000 compounds, 0.32% hits | activation, % at 7.5 µM (by protocol) | U2OS HRE-luciferase reporter, luminescence; normalized: DMSO 0%, desferrioxamine 100% | AID 1910;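 active = mean activation of at least 10% of the iron chelator positive control signal, with at least half of replicates also reaching 10%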
An asterisk follows results filed as active; x = not tested or not shown. In the library only some 3% were active in any assay of this set; here they are far more common.

SMILES	T cruzi repl	NRP1-CendR mod	AI-2 QS mod	CR mimetic SO	V-ATPase pHluor	HIF activator
C[C@H](CO)N1C[C@H](C)[C@@H](CN(C)C(=O)Nc2ccc3c(c2)OCO3)Oc2c(NC(=O)c3ccncc3)cccc2C1=O	x	-3	x	89	-2	x
CCc1noc(C)c1C(=O)N1CCCC(C(=O)c2cc(F)ccc2F)C1 (stereo unspecified)	3	-6	11	100	-3	0
COc1cccc(CNc2nc3cc(-c4cscc4C)sc3c(=O)n2C)c1	x	0	x	x	x	x
COC(=O)c1c(C)nc2ccccc2c1-c1ccccc1	-10	-13	19	111	1	0
CCC[N+]1(CC#CCC(c2ccccc2)c2ccccc2)CCCCC1	64*	9	-8	99	0	1
CC(NC(=O)c1ccco1)C1CCCO1 (stereo unspecified)	-8	6	39	98	0	0
CCCCn1c2ccc(F)cc2c2nnc(SCCN3CCCCC3)nc21	59*	-10	14	x	-1	-1
CCOC(=O)Cc1c(C)c2c(C)[nH]nc2oc1=O	-6	43*	13	104	8	0
CCCn1ncc(OC)c(Cl)c1=O	-1	22*	34	117	2	0
CCN1CCN(c2ccc(S(=O)(=O)N3CCCCC3)cc2NC(=O)c2cccc(C(F)(F)F)c2)CC1	68*	-2	20	101	1	-1
CC(NC(=O)c1cccnc1)C(c1cccs1)N1CCOCC1 (stereo unspecified)	65*	11	15	87	1	x
O=C(NCCc1ccccc1F)/C(=C/c1cccnc1)NC(=O)c1ccccc1	-9	4	7	106	0	0
N#C/C(=C/c1cn(-c2ccccc2)nc1-c1cccc(OCc2ccc(F)cc2)c1)C(=O)NCCCn1ccnc1	63*	5	32	110	-1	-2
c1ccc(SCCCCNC2CCCC2)cc1	5	-26	14	94	-5	0
Cn1c(=O)cc(-c2ccccc2)c2ccccc21	5	0	10	110	13*	0
COCCn1c(N)c(N(Cc2ccccc2)C(=O)CSCC(=O)Nc2ccc(C)cc2)c(=O)[nH]c1=O	2	8	23	100	5	0
Cc1noc(C)c1COc1cccc(C(=O)N(C)Cc2cccs2)c1	x	-1	x	88	1	x
O=C(/C=C/c1ccco1)NCc1ccc2c(c1)OCO2	-13	-6	-77*	95	1	0
CCOC(=O)N1CCN(CC(O)COc2ccc(-c3ccccc3)cc2)CC1 (stereo unspecified)	-8	9	14	85	1	0
CCc1nc2ccccc2c(C(=O)NCc2ccccc2)c1C	-4	10	-1	111	2	-1
CC(C)n1c(NCc2ccc(N(C)C)cc2)nc2ccccc21	0	29*	11	103	-5	0
c1ccc(-c2ccc(OCCCNC3CCCC3)cc2)cc1	60*	1	-2	104	-1	-1
CCC(C)(C)c1nnc(NC(=O)C2CCN(C(=O)c3ccco3)CC2)s1	-12	14	0	98	6	27*
NS(=O)(=O)c1ccc(NC2=CC(=O)C(=O)c3ccccc32)cc1	9	31*	13	124	-4	-5
Cc1ccsc1C(=O)NCc1ccccc1Cl	-12	2	11	104	2	-1
SMILES	T cruzi repl	NRP1-CendR mod	AI-2 QS mod	CR mimetic SO	V-ATPase pHluor	HIF activator
COc1cccc(N2CCN(c3nc(-c4ccccc4C)cc(=O)[nH]3)CC2)c1	-51	-6	3	105	2	0
Cc1cc(NC(=O)COC(=O)c2c(C)noc2C)ccc1Br	10	18	-91*	105	2	-1
O=C(c1ccc2ccccc2c1)N1CCN(S(=O)(=O)/C=C/c2ccccc2)CC1	55*	10	32	97	-1	0
CCC(=O)NC(c1ccc(C)cc1)c1cc([N+](=O)[O-])c2cccnc2c1O (stereo unspecified)	63*	6	-27	114	0	3
O=C(NCc1ccco1)c1ccc(S(=O)(=O)N2CCCCC2)cc1	-3	-1	36	100	5	0
CC(Oc1ccc2c3c(c(=O)oc2c1)CCCC3)C(=O)NCC(O)c1ccccc1 (stereo unspecified)	2	10	8	99	-2	64*
CCCC(=O)N1CCN(Cc2ccc3c(c2)OCO3)CC1	-6	6	8	99	-2	0
O=C(NCc1ccccc1)C1=C[C@H](C2CCCCC2)C[C@H](OCc2ccc(CO)cc2)O1	1	18*	4	100	-5	-1
O=C(O)c1ccccc1NS(=O)(=O)c1cccc(C(F)(F)F)c1	-1	0	29	113	18*	-1
c1ccc(Cn2c(-c3ccccc3)nc3nc4ccccc4nc32)cc1	28	-4	23	117	-3	0
Cc1nnc(-c2ccccc2)c(=O)n1/N=C/c1c(O)ccc2ccccc12	65*	-66	51	95	4	69*
Cc1ccc(N/C=C2\C(=O)C3(C)CCC2C3(C)C)cc1C (stereo unspecified)	21	1	24	100	0	1
CC(Oc1ccc(Cl)cc1Cl)c1nc(-c2ccc(NC(=O)c3ccncc3)cc2)no1 (stereo unspecified)	55*	-12	4	151	-1	-1
COc1cc2c(c(OC)c1OC)-c1c(cc3c(c1OC)OCO3)[C@@H](OC(C)=O)[C@H](C)[C@H](C)C2	9	27*	17	95	1	1
Cc1ccc(-c2csc(N=C(N)N)n2)c(C)c1	60*	-3	9	102	-2	1
N#Cc1ccccc1S(=O)(=O)N1CCN(C(=O)[C@H](Cc2ccccc2)NC(=O)c2ccco2)CC1	x	6	x	90	-1	x
COc1ccc(C(=O)Oc2ccc(/C=N/NC(=O)c3cccnc3)cc2OC)cc1	x	2	x	95	1	x
CC(C)(C)NCC1(CO)SC(N)=NC1=O (stereo unspecified)	57*	-5	1	101	4	0
O=C(N/N=C/c1ccc(Br)s1)c1ccccc1[N+](=O)[O-]	7	11	26	95	7	-1
COCCN(CCOC)C(=O)c1ccc(NS(=O)(=O)c2ccc3c(c2)OCCO3)cc1	-10	-6	12	114	2	0
Cc1ccccc1CC1(CO)CCCN(C(=O)CCC(F)(F)F)C1 (stereo unspecified)	-11	-5	3	97	-2	0
CCSc1nnc(-c2ccc(S(=O)(=O)N3CCCC3)cc2)n1C	-12	-14	22	90	-2	0
CCC1CC(/C(C)=N/NC(N)=O)OC1=O (stereo unspecified)	3	1	17	100	1	0
